Experiment [1] has as its system NIH3T3. The experiment is described as follows: Antiproliferative activity against mouse NIH3T3 cells expressing RET C634R mutant associated with MEN2A syndrome after 72 hrs. The conditions noted are these: NIH3T3, 72 h.
Experiment [2] addresses Proto-oncogene tyrosine-protein kinase receptor Ret (Homo sapiens, UniProt P07949). The experiment is described as follows: Inhibition of recombinant RET active protein by immunoblotting. Background: Immunoblotting shows a protein as a band on a membrane.
Experiment [3] concerns NIH3T3. The experiment in a line: Antiproliferative activity against mouse NIH3T3 cells after 72 hrs. To be noted: NIH3T3, 72 h.
For experiment [4], the system named is NIH3T3. The experiment in a line: Antiproliferative activity against mouse NIH3T3 cells transfected with H-RAS oncogene after 72 hrs. The conditions noted are these: NIH3T3, 72 h.
Experiment [5] relates to NIH3T3. The experiment is described as follows: Inhibition of RET oncoprotein expression in mouse NIH3T3 cells transfected with RET C634R mutant associated with MEN2A syndrome at 2.5 to 10 uM after 24 hrs by Western blot. The experiment is classed as functional, cell-based. The gist of the method: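 NIH3T3MEN2A cells were exposed to compound or to DMSO vehicle for 24 h. Whole-cell lysates were Western blotted with anti-Ret (H300) and anti-phospho-Ret (Y1062) antibodies. Actin served as the loading control, and a lysate of untreated parental NIH3T3 cells was run alongside.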

pIC50: −log10 of the molar value. Active and inactive are the calls of the source. The calls are words filed in the database; no cut-off is given here. Some results are limits rather than exact numbers.

As a reminder, the pIC50 is the IC50 on a negative log10 scale, so that one unit is a factor of ten.

Sequence of Proto-oncogene tyrosine-protein kinase receptor Ret (P07949 whole entry): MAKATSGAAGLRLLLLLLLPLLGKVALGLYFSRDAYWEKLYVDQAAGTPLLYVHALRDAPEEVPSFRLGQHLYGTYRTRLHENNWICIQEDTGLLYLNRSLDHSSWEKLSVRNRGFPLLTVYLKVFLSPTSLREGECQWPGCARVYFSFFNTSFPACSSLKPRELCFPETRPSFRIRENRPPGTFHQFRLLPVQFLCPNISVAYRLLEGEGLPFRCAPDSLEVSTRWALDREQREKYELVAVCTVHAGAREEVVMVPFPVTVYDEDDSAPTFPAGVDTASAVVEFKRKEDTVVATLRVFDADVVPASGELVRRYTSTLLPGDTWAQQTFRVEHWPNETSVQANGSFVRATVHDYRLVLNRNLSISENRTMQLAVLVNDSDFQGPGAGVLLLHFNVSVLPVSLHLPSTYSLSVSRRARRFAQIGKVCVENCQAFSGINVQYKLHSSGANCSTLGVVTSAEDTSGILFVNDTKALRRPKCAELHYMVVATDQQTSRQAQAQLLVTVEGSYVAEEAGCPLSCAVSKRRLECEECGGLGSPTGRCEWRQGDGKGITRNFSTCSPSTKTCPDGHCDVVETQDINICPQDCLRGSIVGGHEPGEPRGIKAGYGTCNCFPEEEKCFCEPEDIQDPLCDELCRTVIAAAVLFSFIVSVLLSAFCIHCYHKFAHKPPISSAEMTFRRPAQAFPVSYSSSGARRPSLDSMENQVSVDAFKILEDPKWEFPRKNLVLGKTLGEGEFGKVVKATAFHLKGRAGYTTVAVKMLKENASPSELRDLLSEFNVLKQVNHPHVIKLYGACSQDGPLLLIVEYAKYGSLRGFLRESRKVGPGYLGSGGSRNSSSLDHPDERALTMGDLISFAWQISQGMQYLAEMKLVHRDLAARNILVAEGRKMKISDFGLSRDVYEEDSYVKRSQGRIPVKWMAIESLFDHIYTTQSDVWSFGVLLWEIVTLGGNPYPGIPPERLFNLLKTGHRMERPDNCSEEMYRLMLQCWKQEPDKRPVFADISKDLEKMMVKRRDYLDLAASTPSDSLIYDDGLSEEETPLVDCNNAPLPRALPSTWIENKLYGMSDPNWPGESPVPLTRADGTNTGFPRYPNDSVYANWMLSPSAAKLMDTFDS

`COc1cc2c3cc(-c4ccccc4)[nH]c(=O)c3n(C)c2cc1OC`: in the experiment with NIH3T3 [1], the pIC50 was 4.46.
With `COc1cc2c3ccn(Cc4ccccc4)c(=O)c3n(C)c2cc1OC`, the figures for the pIC50 (in the experiment with NIH3T3 [1]; in experiment [2]) were 4.80 and under 6.22, respectively.
Turning to `COc1cc2[nH]c3c(c2cc1OC)C(c1ccc(O)cc1)=CCNC3=O`, the pIC50 with NIH3T3 [1] was 4.70.
Regarding `COc1ccc(CN2CC=C(c3ccc(O)cc3)c3c(n(C)c4cc(OC)c(OC)cc34)C2=O)cc1`, the pIC50 in the experiment with NIH3T3 [1] was 5.17.
Same read-out and setting: the result for `COc1ccc(C2=CCNC(=O)c3c2c2cc(OC)c(OC)cc2n3C)cc1` reads 5.00.
As for `Cn1c2ccccc2c2c(-c3ccc(O)cc3)c[nH]c(=O)c21`, the pIC50 in the experiment with NIH3T3 [3] is under 4.52; with NIH3T3 [4], under 4.52; in the experiment with NIH3T3 [1] it was 4.76.
In the case of `COc1cc2[nH]c3c(=O)[nH]c(-c4ccccc4)cc3c2cc1OC`, the pIC50 in the experiment on NIH3T3 [1] was 4.88.
Compound `COc1cc2c3c(n(C)c2cc1OC)C(=O)NCC=C3C` showed a pIC50 in the experiment with NIH3T3 [1] of 4.78.
As to `COc1cc2c3c(-c4ccccc4)c[nH]c(=O)c3n(C)c2cc1OC`, the pIC50 with NIH3T3 [3] is 4.75; in the experiment with NIH3T3 [4], 4.86; in the experiment with NIH3T3 [1], 5.48; in experiment [2], 6.60.
Regarding `COc1cc2c3c(-c4cccc(O)c4)c[nH]c(=O)c3n(C)c2cc1OC`, the negative logarithm of the IC50 (pIC50) was 5.17 in the experiment on NIH3T3 [3], 5.21 in the experiment with NIH3T3 [4], 5.49 with NIH3T3 [1] and 7.05 in experiment [2].
On to `COc1ccc2c(c1)c1c(-c3ccc(O)cc3)c[nH]c(=O)c1n2C`, for which the pIC50 in the experiment with NIH3T3 [3] is 4.60; with NIH3T3 [4], under 4.52; in the experiment with NIH3T3 [1], 4.91.
`COc1cc2c3c(n(C)c2cc1OC)C(=O)NCC=C3c1ccc(O)cc1` showed a pIC50 in the experiment on NIH3T3 [1] of 4.84.
In the experiment with NIH3T3 [1], `COc1cc2c3c(n(C)c2cc1OC)C(=O)NCC=C3` had a pIC50 of 5.11.
As to `COc1cc2c3c(-c4ccc(O)cc4)c[nH]c(=O)c3n(Cc3ccccc3)c2cc1OC`, the negative logarithm of the IC50 (pIC50) in the experiment on NIH3T3 [3] was 4.75; with NIH3T3 [1], 5.12.
Consider `COc1cc2[nH]c3c(=O)[nH]cc(-c4ccc(O)cc4)c3c2cc1OC`, for which the negative logarithm of the IC50 (pIC50) was 4.86 with NIH3T3 [3], 4.87 in the experiment on NIH3T3 [4], 5.33 in the experiment on NIH3T3 [1] and 6.96 in experiment [2].
For the compound `COc1cc2c3c(n(C)c2cc1OC)C(=O)N(C)CC=C3c1ccc(O)cc1`, in the experiment with NIH3T3 [1], the pIC50 is 4.74.
On to `COc1cc2c3c(C)c[nH]c(=O)c3n(C)c2cc1OC`, for which the pIC50 was 4.97 with NIH3T3 [3], 5.25 with NIH3T3 [1] and under 6.22 in experiment [2].
For `COc1cc2c3c(-c4ccc(O)cc4)c[nH]c(=O)c3n(C)c2cc1OC`, the values for the pIC50 in the experiment with NIH3T3 [3], in the experiment on NIH3T3 [4] and in the experiment with NIH3T3 [1] were 5.14, 5.18 and 5.71, respectively. Further, the result in the experiment on NIH3T3 [5] was Active.
